Data as given in ChEMBL document CHEMBL3112475, “Synthesis of novel ring-A fused hybrids of oleanolic acid with capabilities to arrest cell cycle and induce apoptosis in breast cancer cells” (Eur J Med Chem, 2014).
Activity calls are given as the source filed them. The rule behind the calls is not given here.

Key:
[1] = test system: HeLa; test: Cytotoxicity against human HeLa cells after 48 hrs by MTT assay; assay type: functional, cell-based
How it was run: (§1)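 1 × 10⁴ cells, counted by trypan blue exclusion, were incubated in 96-well plates with a concentration series for 48 h at 37 °C in DMEM with 10% FBS. MTT reagent (5 mg/ml) was added and absorbance read at 570 nm. IC50 was taken from a plot of % viability versus control against concentration. Compounds were first screened at 100 µM, and only those giving ≥50% cytotoxicity went to dose-response.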

[2] = test system: MDA-MB-453; test: Cytotoxicity against human MDA-MB-453 cells after 48 hrs by MTT assay; assay type: functional, cell-based; conditions: MDA-MB-453, 48 h; how it was run: as §1
[3] = test system: PC-3; test: Cytotoxicity against human PC3 cells after 48 hrs by MTT assay; assay type: functional, cell-based; conditions: PC-3, 48 h; how it was run: as §1
[4] = Cytotoxicity against human ME180 cells after 48 hrs by MTT assay; assay type: functional, cell-based; conditions: ME-180, 48 h; how it was run: as §1
[5] = test system: HT-29; test: Cytotoxicity against human HT-29 cells after 48 hrs by MTT assay; assay type: functional, cell-based; conditions: HT-29, 48 h; how it was run: as §1
[6] = test system: MDA-MB-231; test: Cytotoxicity against human MDA-MB-231 cells after 48 hrs by MTT assay; assay type: functional, cell-based; conditions: MDA-MB-231, 48 h; how it was run: as §1
[7] = test system: MCF7; test: Cytotoxicity against human MCF7 cells after 48 hrs by MTT assay; assay type: functional, cell-based; conditions: MCF7, 48 h; how it was run: as §1
[8] = test system: MCF7; test: Cell cycle arrest in human MCF7 cells assessed as accumulation at S phase at 10 uM after 48 hrs by propidium iodide staining (reference value: 10.2%); assay type: functional
[9] = test system: MCF7; test: Cell cycle arrest in human MCF7 cells assessed as accumulation at S phase at 5 uM after 48 hrs by propidium iodide staining (reference value: 10.2%); assay type: functional
[10] = test system: MCF7; test: Cell cycle arrest in human MCF7 cells assessed as accumulation at G2/M phase at 10 uM after 48 hrs by propidium iodide staining (reference value: 14.9%); assay type: functional
[11] = test system: MCF7; test: Induction of apoptosis in human MCF7 cells assessed as increase of early apoptotic cells at 5 uM after 48 hrs by acridine orange and ethidium bromide staining based fluorescence microscopic analysis; assay type: functional, cell-based
How it was run: (§2)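 MCF-7 cells were plated at 1 × 10⁶ cells/ml and treated with compound for 48 h. After acridine orange/ethidium bromide dual staining, cells were viewed 30 min later by fluorescence microscopy through a blue filter. Green homogeneous nuclei were scored as intact, condensed or fragmented chromatin as apoptotic, and orange-red nuclei as late apoptotic/necrotic. At least 200 cells were counted in random fields, and each test was done three times.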

[12] = test system: MCF7; test: Cell cycle arrest in human MCF7 cells assessed as accumulation at G0/G1 phase at 5 uM after 48 hrs by propidium iodide staining (reference value: 69.2%); assay type: functional
[13] = test system: MCF7; test: Ratio of etoposide IC50 to compound IC50 for human MCF7 cells; assay type: functional
[14] = test system: MCF7; test: Cell cycle arrest in human MCF7 cells assessed as accumulation at G2/M phase at 5 uM after 48 hrs by propidium iodide staining (reference value: 14.9%); assay type: functional
[15] = test system: MCF7; test: Induction of apoptosis in human MCF7 cells assessed as increase of late apoptotic/necrotic cells at 10 uM after 48 hrs by acridine orange and ethidium bromide staining based fluorescence microscopic analysis; assay type: functional, cell-based; how it was run: as §2
[16] = test system: MCF7; test: Cell cycle arrest in human MCF7 cells assessed as accumulation at G0/G1 phase at 10 uM after 48 hrs by propidium iodide staining (reference value: 69.2%); assay type: functional
[17] = test system: MCF7; test: Induction of morphological change in human MCF7 cells assessed as membrane blebbing at 10 uM after 48 hrs by acridine orange and ethidium bromide staining based fluorescence microscopic analysis; assay type: functional, cell-based; how it was run: as §2
[18] = test system: MCF7; test: Induction of morphological change in human MCF7 cells assessed as cell shrinkage at 10 uM after 48 hrs by acridine orange and ethidium bromide staining based fluorescence microscopic analysis; assay type: functional; how it was run: as §2
[19] = test system: MCF7; test: Induction of morphological change in human MCF7 cells assessed as chromatin condensation with destructive fragmentation of nucleus at 10 uM after 48 hrs by acridine orange and ethidium bromide staining based fluorescence microscopic analysis; assay type: functional, cell-based; how it was run: as §2

SMILES | IC50 [1] | IC50 [2] | IC50 [3] | IC50 [4] | IC50 [5] | IC50 [6] | IC50 [7] | Activity [8] | Activity [9] | Activity [10] | Activity [11] | Activity [12] | Ratio IC50 [13] | Activity [14] | Activity [15] | Activity [16] | Activity [17] | Activity [18] | Activity [19]
COc1cccc2c1C(=O)c1c(O)c3c(c(O)c1C2=O)C[C@@](O)(C(=O)CO)C[C@@H]3O[C@H]1C[C@H](N)[C@H](O)[C@H](C)O1 [DOXORUBICIN] | 0.36 µM | 1.99 µM | 0.19 µM | 0.39 µM |  |  |  |  |  |  |  |  |  |  |  |  |  |  | 
CC1(C)CC[C@]2(C(=O)O)CC[C@]3(C)C(=CC[C@@H]4[C@@]5(C)CC[C@H](O)C(C)(C)[C@@H]5CC[C@]43C)[C@@H]2C1 [OLEANOLIC_ACID] | > 100 µM | > 100 µM | > 100 µM | > 100 µM | > 100 µM | > 100 µM | > 100 µM |  |  |  |  |  |  |  |  |  |  |  | 
COC(=O)[C@]12CCC(C)(C)C[C@H]1C1=CC[C@@H]3[C@@]4(C)CCC(=O)C(C)(C)[C@@H]4CC[C@@]3(C)[C@]1(C)CC2 | > 100 µM | > 100 µM | > 100 µM | > 100 µM | > 100 µM | > 100 µM | 78.7 µM |  |  |  |  |  |  |  |  |  |  |  | 
COC(=O)[C@]12CCC(C)(C)C[C@H]1C1=CC[C@@H]3[C@@]4(C)C/C(=C\c5ccccc5)C(=O)C(C)(C)[C@@H]4CC[C@@]3(C)[C@]1(C)CC2 | > 100 µM | > 100 µM | > 100 µM | > 100 µM | > 100 µM | > 100 µM | 71.7 µM |  |  |  |  |  |  |  |  |  |  |  | 
COC(=O)[C@]12CCC(C)(C)C[C@H]1C1=CC[C@@H]3[C@@]4(C)Cc5c(-c6ccccc6)nc(N)nc5C(C)(C)[C@@H]4CC[C@@]3(C)[C@]1(C)CC2 | 45.1 µM | 12.6 µM | 75.3 µM | 16.7 µM | 30.7 µM | 16.3 µM | 10.6 µM | 19.8% | 13% | 14.2% | Active | 62.4% | 2 | 17.8% | Active | 59.4% | Active | Active | Active
COC(=O)[C@]12CCC(C)(C)C[C@H]1C1=CC[C@@H]3[C@@]4(C)Cc5c(noc5-c5ccccc5)C(C)(C)[C@@H]4CC[C@@]3(C)[C@]1(C)CC2 | > 100 µM | > 100 µM | > 100 µM | > 100 µM | > 100 µM | > 100 µM | 88.2 µM |  |  |  |  |  |  |  |  |  |  |  | 
COC(=O)[C@]12CCC(C)(C)C[C@H]1C1=CC[C@@H]3[C@@]4(C)Cc5c(-c6ccccc6)nc(=S)[nH]c5C(C)(C)[C@@H]4CC[C@@]3(C)[C@]1(C)CC2 | 75.4 µM | 40.6 µM | > 100 µM | > 100 µM | 69 µM | 75.5 µM | 30.9 µM |  |  |  |  |  |  |  |  |  |  |  | 
COC(=O)[C@]12CCC(C)(C)C[C@H]1C1=CC[C@@H]3[C@@]4(C)Cc5c(nn(-c6ccccc6)c5-c5ccccc5)C(C)(C)[C@@H]4CC[C@@]3(C)[C@]1(C)CC2 | > 100 µM | > 100 µM | > 100 µM | > 100 µM | > 100 µM | > 100 µM | > 100 µM |  |  |  |  |  |  |  |  |  |  |  | 
COc1cc([C@@H]2c3cc4c(cc3[C@@H](O[C@@H]3O[C@@H]5CO[C@@H](C)O[C@H]5[C@H](O)[C@H]3O)[C@H]3COC(=O)[C@H]23)OCO4)cc(OC)c1O [ETOPOSIDE] | 4.71 µM |  | 14.4 µM | 8.9 µM | 21.4 µM | 24.2 µM | 23.9 µM |  |  |  |  |  |  |  |  |  |  |  | 
COC(=O)[C@]12CCC(C)(C)C[C@H]1C1=CC[C@@H]3[C@@]4(C)Cc5c(-c6ccccc6)nc(=O)[nH]c5C(C)(C)[C@@H]4CC[C@@]3(C)[C@]1(C)CC2 | > 100 µM | 96.7 µM | 87.4 µM | > 100 µM | > 100 µM | > 100 µM | 78.9 µM |  |  |  |  |  |  |  |  |  |  |  | 
COC(=O)[C@]12CCC(C)(C)C[C@H]1C1=CC[C@@H]3[C@@]4(C)C[C@@H]5C(=NN[C@H]5c5ccccc5)C(C)(C)[C@@H]4CC[C@@]3(C)[C@]1(C)CC2 | > 100 µM | > 100 µM | > 100 µM | > 100 µM | > 100 µM | > 100 µM | 96.6 µM |  |  |  |  |  |  |  |  |  |  |  | 
